# PAFAH2 FP inh = PAFAH2 (human) inhibition; recombinant PAFAH2, FP-rhodamine activity probe, fluorescence polarization; inhibition, % at 3.39 µM; Q99487; 0.99% of 340,000 active;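 active means inhibition above the mean over all tested compounds plus 3 SD, cut at about 30% in these data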;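 further: inhibitors block probe labeling of enzyme so polarization drops; 0% = enzyme with DMSO and 100% = wells lacking PAFAH2 protein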
# PAFAH1B2 FP inh = inhibitors of human PAFAH1B2; 1.2% of 340,000 active; AID 492953; inhibition, % at 3.39 µM; recombinant PAFAH1B2, FP-rhodamine activity probe, fluorescence polarization;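 active means inhibition above the mean of all tested compounds plus 3 SD, cut at about 24% in these data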;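 further: 0% = enzyme with DMSO and 100% = wells lacking PAFAH1B2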
# HTRA1 inh = inhibitors of human serine peptidase HTRA1; 0.5% of 340,000 active; recombinant HTRA1, FP-rhodamine activity-based probe, fluorescence polarization; inhibition, % at 5.96 µM; Q92743; in the data active means inhibition above about 36%;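 further: 0% = enzyme with DMSO and 100% = wells lacking enzyme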
# PAFAH1B3 inh = PAFAH1B3 (human) inhibition | inhibition, % at 3.39 µM | Q15102 | 0.28% of 340,000 active | recombinant PAFAH1B3, FP-rhodamine probe, fluorescence polarization | AID 492972;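 active means inhibition above the screen-wide average of all tested compounds plus 3 SD, cut at about 25% in these data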;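 further: 0% = enzyme with DMSO only and 100% = wells lacking PAFAH1B3 protein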
# Target sequence (Q15102 whole entry, looked up): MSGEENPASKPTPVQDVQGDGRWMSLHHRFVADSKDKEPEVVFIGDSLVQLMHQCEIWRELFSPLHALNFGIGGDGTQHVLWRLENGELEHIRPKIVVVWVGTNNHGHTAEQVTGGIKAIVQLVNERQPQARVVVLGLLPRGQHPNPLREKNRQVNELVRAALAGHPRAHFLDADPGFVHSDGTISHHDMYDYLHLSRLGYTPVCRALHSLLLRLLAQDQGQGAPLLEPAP
# mABHD4 FP = inhibits mouse alpha/beta hydrolase domain 4. 0.54% of 370,000 active. purified mABHD4, FP-Rh probe fluorescence polarization. Q8VD66. AID 720543. inhibition, % at 8.92 µM;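 active means inhibition exceeding the mean over every tested compound plus 3 SD, cut at about 30% in these data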;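 further: 0% = plate median of compound wells and 100% = S159A mutant with DMSO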
# Target sequence (Q8VD66 whole entry, looked up, the tested form may be a part): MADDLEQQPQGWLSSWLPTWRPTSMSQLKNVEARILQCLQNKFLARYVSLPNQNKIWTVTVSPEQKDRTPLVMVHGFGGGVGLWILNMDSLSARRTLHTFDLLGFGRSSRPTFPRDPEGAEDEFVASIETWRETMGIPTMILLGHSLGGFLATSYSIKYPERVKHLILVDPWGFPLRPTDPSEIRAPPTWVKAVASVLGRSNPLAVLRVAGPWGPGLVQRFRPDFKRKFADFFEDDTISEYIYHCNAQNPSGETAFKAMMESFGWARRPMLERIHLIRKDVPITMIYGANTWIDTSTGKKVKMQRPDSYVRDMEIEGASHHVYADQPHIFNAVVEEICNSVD
#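 Assay system: Wild-type mouse ABHD4 protein | Medium: HEPES pH 7.0 buffer, 150 mM NaCl, 0.01% Pluronic F-127 | Incubation: Enzyme–compound pre-incubation 45 min, then probe 60 min, both 25 °C | Technique: Fluorescence polarization with parallel and perpendicular emission, 525/598 nm | Evaluation: % inhibition of FP-Rh probe binding versus controls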
# pPAFAH FP inh = inhibitors of human plasma PAF acetylhydrolase (pPAFAH); inhibition, % at 3.39 µM; AID 463082; recombinant pPAFAH, FP-rhodamine probe fluorescence polarization; 1.5% of 330,000 active;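 active means inhibition above the mean inhibition across the screen plus 3 SD, cut at about 25% in these data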;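 further: inhibitors block binding of the rhodamine activity-based probe so polarization drops; 0% = enzyme with DMSO and 100% = wells lacking pPAFAH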
# An asterisk follows results filed as active; · = no result given; ! = not confirmed by another sample. Hits are enriched below; roughly 2.8% of the tested compounds scored in any of these assays.
SMILES,PAFAH2 FP inh,PAFAH1B2 FP inh,HTRA1 inh,PAFAH1B3 inh,mABHD4 FP,pPAFAH FP inh
CCC(C)[C@H](NC(=O)C1COC(O)([C@H](Cc2ccccc2)NC(=O)[C@@H](NC(=O)OCc2ccccc2)C(C)C)CN1C)C(=O)N[C@H](C(=O)OC)C(C)C (stereo partly drawn),·,·,·,·,-3.0,·
CCCC/C=C1/[C@H](c2ccccc2)N(C)C2=N[C@@H](c3ccccc3)CC(=O)N21,·,·,·,·,-5.0,·
Cc1c(C(=O)N2CCOCC2)cc(C(C)(C)C)n1-c1ccccc1,5.7,51.1*,3.0,6.7,2.0,-2.8
Cn1cccc1C(=O)OCC(=O)Nc1ccc2c(c1)CCC2,62.4*,-1.1,-1.9,1.4,-11.1,27.8*
CCOC(=O)c1c(-c2ccc(OC)cc2)oc2ccc(OCC(N)=O)cc12,4.4,3.0,-15.8,-6.9,-7.1,4.1
O=C(C[C@@H]1C/C=C\C[C@H](Cc2ccc(F)cc2)C(=O)OC[C@@H](Cc2c[nH]c3ccccc23)NC1=O)NCCO,2.7,4.8,-5.0,13.9,-5.4,1.8
N#Cc1ccc(OCC(=O)OCCCOC(=O)COc2ccc(C#N)cc2)cc1,3.8,18.4,-0.2,4.7,-1.8,31.9*
Nc1ccc(CSc2ccccc2)cc1,8.7,31.6*,7.8,7.4,-2.1,·
COc1ccc(-c2n[nH]c(=S)n2-c2ccc(C)cc2C)cc1,4.6,4.6,0.9,3.2,4.5,2.9
CCN(CC)S(=O)(=O)c1ccc(N2CCOCC2)c(NC(=O)c2ccc3ccccc3c2)c1,-1.3,13.5,-0.5,0.8,8.5,10.1
C[C@H]1COc2cc(F)ccc2S(=O)(=O)N1C,·,·,·,·,5.1,·
CCOc1ccc(-n2c(SCC(=O)Nc3cc4oc5ccccc5c4cc3OC)nnc2-c2cccc(Cl)c2)cc1,·,·,·,·,0.2,·
Cc1ccc(NC(=O)C(C)SCc2nc3sc4c(c3c(=O)[nH]2)CCCC4)nc1 (stereo not drawn),-2.5,29.2*,0.5,-0.1,2.5,17.0
COc1ccc(CN2CCC(CNC(=O)NCc3ccccc3)CC2)cc1,·,·,·,·,3.9,·
O=C(CSc1ccccc1)NCC1(N2CCCCC2)CCCCC1,-0.4,-2.2,-6.2,4.8,-8.0,34.1*
COc1ccc(-n2c(Cc3cccs3)nnc2SCC(=O)Nc2ccc(OCc3ccccc3)cc2)cc1,·,·,·,·,-26.7,·
O=C(CCCN1C(=O)/C(=C\c2cccs2)SC1=S)Nc1ccc(O)cc1C(=O)O,13.2,43.9*,1.2,5.1,3.2,25.3*
Cc1nc2nc[nH]n2c(=O)c1NC(=O)CC12CC3CC(CC(C3)C1)C2,35.5*!,25.1*,5.8,7.7,-12.8,3.3
Cc1cccc(NC2=C/C(=N/S(=O)(=O)c3cccs3)c3ccccc3C2=O)c1,14.5,23.4,8.9,64.4*,13.2,21.9
Cc1cccc(OCC(=O)Nc2nnc(S(=O)(=O)N3CCCCC3)s2)c1,1.0,4.6,-2.3,4.5,-4.5,-0.8
C[C@H]1[C@@H](N(C)C)CC[C@@]23CCCN2C(=O)CCC[C@@H]13,·,·,·,·,10.2,·
COC1=C[C@H](C(=O)NCc2ccccn2)[C@@]2(C)Cc3ccccc3[C@H]2CC1=O,·,·,·,·,-1.4,·
NC(=S)N/N=C/c1cccc(O)c1O,0.4,7.3,8.2,0.7,15.4,32.4*
COC(=O)C1CN(CCc2ccccc2)CCS(=O)(=O)N1Cc1ccc(OC)cc1 (stereo not drawn),·,·,·,·,4.6,·
CN(c1ccccc1)S(=O)(=O)c1cccc(NC(=O)CSc2nncs2)c1,0.0,5.4,-8.8,0.8,3.0,1.0
SMILES,PAFAH2 FP inh,PAFAH1B2 FP inh,HTRA1 inh,PAFAH1B3 inh,mABHD4 FP,pPAFAH FP inh
COCCNC[C@@]12CO[C@H](c3ccc(Cl)cc3)N1[C@@H](c1ccc(Cl)cc1)SC2,·,·,·,·,-12.6,·
CC1CCc2c(sc(NC(=O)c3ccc(Cn4cc([N+](=O)[O-])cn4)o3)c2C#N)C1 (stereo not drawn),12.5,15.0,-19.6,0.5,11.9,31.3*
O=C(NC(=S)Nc1cc([N+](=O)[O-])ccc1O)c1ccc2c(c1)OCO2,14.3,18.2,3.8,20.6,6.0,29.4*
COc1ccccc1-c1n[nH]c(=S)n1-c1ccccc1,7.1,25.1*,-4.5,-0.8,2.9,3.0
Nc1c(C(=O)c2ccccc2)sc2snc(SCC(=O)c3ccccc3)c12,43.9*,15.0,13.9,15.1,14.8,27.1*
CCn1c(SCC(=O)N(C)C)nc2cc(S(=O)(=O)N3CCOCC3)ccc21,7.7,77.7*,-0.9,2.0,1.9,0.7
CC(C)C(NC(=O)C12CC3CC(CC(C3)C1)C2)C(=O)O (stereo not drawn),-1.6,26.0*,1.1,-1.5,0.9,3.1
COc1ccc(OC)c(C(c2c(C)[nH][nH]c2=O)c2c(C)[nH][nH]c2=O)c1,6.5,-0.2,3.2,4.3,3.3,-3.5
COC(=O)c1cc(-c2cccc(C(F)(F)F)c2)c(=O)n2c1CCC2,·,·,·,·,-6.2,·
O=C1c2ccccc2C(=O)N1/N=C/c1ccc(O)c(O)c1O,25.2,3.8,44.1*,17.6,·,·
COc1cc(C=NNC(=O)CN2CCN(Cc3ccc(C)cc3)CC2)cc(OC)c1O,·,·,·,·,8.0,·
CC(C)c1ccc(/C=C2\Oc3c(ccc(O)c3CN3CCN(C)CC3)C2=O)cc1,75.7*,25.2*,-6.3,8.2,10.3,14.3
C[C@@H]1[C@@H](c2ccccc2)c2cc3ccccc3nc2C(=O)C[C@@H]1C(=O)N1CCCC1,·,·,·,·,6.1,·
CCN(CC)S(=O)(=O)c1cccc(NC(=O)COC(=O)c2ccc(Br)o2)c1,4.5,4.6,-11.8,-1.4,0.7,10.0
Cc1cc(C(=O)c2ccccc2)cc(C)c1O,-11.2,2.4,35.4,2.4,-2.6,·
Cc1ccc(C(=O)/C=C/c2cc(Br)cc(Br)c2O)o1,34.0*,1.6,-4.1,3.4,-25.7,30.7*
COC(=O)C[C@H]1CC[C@@H]2[C@@H](COc3ccc(NC(=O)C4CCCCC4)cc3C(=O)N2C)O1,·,·,·,·,6.7,·
Cn1c(CN2CCCC2)nc2cc(NS(=O)(=O)c3ccc(Cl)cc3)ccc21,-11.1,15.7,-8.3,2.1,-7.1,8.5
COc1ccc2[nH]c(C(=O)O)c(CCNC(C)=O)c2c1,8.7,0.1,0.4,-3.3,1.9,-2.4
Cc1cc(C(=O)OCC(=O)N2CC(=O)Nc3ccccc32)c(C)n1-c1ccccc1,1.1,1.7,-13.2,-3.7,-2.3,22.4
COc1ccc(C(=NNc2ccccc2C(=O)O)c2ccc(OC)cc2)cc1,18.7,6.5,15.3,11.8,9.1,33.2*
COc1ccccc1N(Cc1ccccc1)S(=O)(=O)c1cccc(C(=O)O)c1,-2.5,7.1,-4.5,8.1,-14.9,34.0*
O=C(NN1C(=O)c2cc(Br)ccc2NC1c1cc(Br)cc(Br)c1O)c1ccncc1 (stereo not drawn),22.8,-1.9,5.6,13.0,6.6,29.7*
CCc1ccc(S(=O)(=O)ON2C(=O)c3ccccc3C2=O)cc1,14.3,7.5,2.7,17.8,2.0,·
CCc1ccc(/C=C2\Oc3cc(OC(=O)N4CCOCC4)ccc3C2=O)cc1,3.0,3.4,3.8,8.7,21.1,26.3*
